Source: PubChem (several laboratories)
NRP1-CendR mod: alters CendR peptide binding to human NRP-1; 360,000 tested, 0.85% active; O14786; AID 602438; FAM-RPARPAR peptide binding to NRP-1, fluorescence polarization; inhibition, % at 25 µM;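 active = inhibition or corrected inhibition above about 18%, plus a signal ratio from 0.5 to 1.5, limit read from the data, passing the limit was not always enough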
Target sequence (O14786 whole entry, looked up): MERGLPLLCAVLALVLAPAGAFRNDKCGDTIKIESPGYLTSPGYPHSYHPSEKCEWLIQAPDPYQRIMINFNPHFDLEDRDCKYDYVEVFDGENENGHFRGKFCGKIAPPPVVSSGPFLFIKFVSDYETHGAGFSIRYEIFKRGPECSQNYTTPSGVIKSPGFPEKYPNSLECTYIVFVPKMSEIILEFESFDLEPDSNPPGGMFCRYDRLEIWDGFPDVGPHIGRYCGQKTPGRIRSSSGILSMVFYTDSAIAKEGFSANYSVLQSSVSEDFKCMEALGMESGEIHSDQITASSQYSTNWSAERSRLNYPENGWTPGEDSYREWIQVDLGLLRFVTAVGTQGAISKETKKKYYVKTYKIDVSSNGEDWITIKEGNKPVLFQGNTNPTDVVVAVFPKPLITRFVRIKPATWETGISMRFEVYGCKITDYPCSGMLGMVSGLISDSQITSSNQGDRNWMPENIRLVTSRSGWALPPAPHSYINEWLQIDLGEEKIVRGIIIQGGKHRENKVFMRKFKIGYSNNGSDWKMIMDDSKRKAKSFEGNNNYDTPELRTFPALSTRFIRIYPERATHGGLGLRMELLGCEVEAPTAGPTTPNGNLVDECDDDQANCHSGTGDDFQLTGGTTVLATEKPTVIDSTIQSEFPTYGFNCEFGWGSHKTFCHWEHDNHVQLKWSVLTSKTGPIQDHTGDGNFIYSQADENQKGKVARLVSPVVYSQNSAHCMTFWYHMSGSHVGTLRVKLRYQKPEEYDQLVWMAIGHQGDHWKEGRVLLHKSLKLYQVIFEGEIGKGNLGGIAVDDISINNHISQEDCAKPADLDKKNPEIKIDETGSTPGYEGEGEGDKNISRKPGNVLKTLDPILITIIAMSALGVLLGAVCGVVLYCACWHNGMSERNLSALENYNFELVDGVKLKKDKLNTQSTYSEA
UCH37 DUB inh: blocks the human deubiquitinase UCH37; inhibition, % (concentration not given with the values); 330,000 tested, 0.33% active; AID 588478; purified proteasome/UCH37, Ub-AMC cleavage fluorescence;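 active = mean inhibition over replicate wells above about 20%, limit read from the data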
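System: Proteasome-associated human UCH37 deubiquitinase; Input: 0.15 nM proteasome in added enzyme buffer; Also added: Ub-AMC substrate from 1 µM stock; Incubation: 30 min compound-proteasome preincubation then 25 min substrate reaction, room temperature; Detection: fluorescence, ex 355 nm, em 460 nm; Read-out: % inhibition of Ub-AMC cleavage fluorescence; Benchmarks: no-proteasome and no-compound wells.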
MT1-MMP act inh: inhibitors of human MT1-MMP activation; HT1080 RFP-PRO-GFP cells, GFP/RFP ratio fluorescence, overnight; percent of plate control window, DMSO zero; P50281; AID 651647; 360,000 tested, 0.061% active; GFP/RFP ratio change, % at 20 µM;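 active = GFP/RFP ratio change of at least 30% with cell ATP level not reduced by more than half and red fluorescence within 50% of control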
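Material: RFP-PRO-GFP reporter HT1080 cells. Dosing: single-point 20 µM compound, 1% DMSO. Controls: DMSO and RFP-L50D-GFP cell wells. Timing: cells overnight before dosing, compound overnight, 37 °C, 5% CO2. Measure: GFP/RFP fluorescence ratio.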
DAGLB inh: diacylglycerol lipase beta (human) inhibition | Q8NCG7 | HEK293T DAGLB membrane lysate, EnzChek fluorogenic substrate | inhibition, % at 5.17 µM | 340,000 tested, 0.059% active; in the data active = inhibition above about 34%
CTSL1 counter: counter-screen for PFM18AAP inhibitors: inhibitors of F. hepatica cathepsin L1; recombinant F. hepatica cathepsin L1, Z-Leu-Arg-MCA fluorescence; inhibition, % at 5.96 µM; 300,000 tested, 0.49% active;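 active = inhibition above the mean of all tested compounds plus 3 SD, set per screening campaign, cut at about 17% in these data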
A number is an active result; 0 = inactive; - = not tested or not shown. Compounds with a hit are over-represented: about 1.5% of the library has one in this group of screens.

SMILES	NRP1-CendR mod	UCH37 DUB inh	MT1-MMP act inh	DAGLB inh	CTSL1 counter
CC1CCc2cc(F)ccc2N1C(=O)CCC(=O)O (stereo not drawn)	25	0	0	0	0
CC(C)(C)OC(=O)C[C@H]1C/C=C\C[C@@H](CC(=O)N[C@@H](CO)Cc2ccccc2)C(=O)NCCOC1=O	36	0	0	0	-
CC(C)CCNC(=O)COc1ccc2c(c1)C(=O)CC(C)(C)O2	0	0	0	0	0
COCCn1c(SCC(=O)Nc2ccc3c(c2)OCCO3)nc2ccccc2c1=O	0	-	-	0	-
COc1ccc(OCc2nnc(SCc3ccc(C(=O)O)cc3)o2)cc1	0	0	0	0	0
Nc1ccc(N2CCCCC2)c2nonc12	29.4	21.0	0	0	79.3
COc1ccc(CNC(=O)CN2C(=O)CSc3ccc(S(=O)(=O)N4CCOCC4)cc32)cc1	33	0	0	0	0
O=C(COC(=O)c1ccc2c(c1)C(=O)N(Cc1ccncc1)C2=O)Nc1cccc2ccccc12	0	0	0	0	19
Nc1ccc(O)cc1	-	-	-	-	96
COc1ccccc1NC(=O)C1=C(C)NC(=O)NC1c1ccccc1F (stereo not drawn)	20	0	0	0	0
CCOC(=O)C1CCN(S(=O)(=O)c2ccc3c(c2)CCN3C(=O)C2CCC2)CC1	22	0	0	0	0
O=C(NN=Cc1cn(-c2ccccc2)nc1-c1cccs1)c1ccc(Cl)cc1	-	0	-	-	-
CCN(CC)S(=O)(=O)c1cccc(NC(=O)COC(=O)CNC(=O)c2cccc(F)c2)c1	0	0	0	0	18.0
Cc1ccc(C)c(OCC(=O)N/N=C\c2cccn2C)c1	35	-	0	0	0
Cc1ccc(NC(=O)CN(C)CC(=O)Nc2ccccc2Oc2ccccc2)cc1	0	0	0	0	0
CCOc1ccc(CCNS(=O)(=O)c2cn(C)cn2)cc1OCC	0	0	0	0	0
CCOC(=O)C(=NNc1ncnc2ccccc12)c1ccc(OC)cc1	-	0	-	-	-
COc1ccc(-c2nn(-c3ccccc3)cc2C=NN=C(N)N)cc1OC	-	0	-	-	-
COc1ccc(C(C)=NNC(=O)CNC(=O)Cc2ccccc2)c(OC)c1	-	0	-	-	-
CCCCCCCCCCOC(=O)Cn1c(COc2ccc(Cl)cc2)[n+](C)c2ccccc21	20	-	0	0	0
O=C(NN=Cc1cc(Br)c(Br)o1)C1COc2ccccc2O1 (stereo not drawn)	-	0	-	-	-
CC(C)(C)n1nc(-c2ccc(F)cc2)c2c(N)ncnc21	67	0	0	0	0
CCc1[nH]nc2c1C(C(C)C)C(C#N)=C(N)O2 (stereo not drawn)	21	0	0	0	0
O=C(NC1CCCC1)C(c1ccc(F)cc1)N(Cc1ccc(Cl)cc1)C(=O)CCl (stereo not drawn)	0	0	0	0	41
O=C(CCNC(=O)c1ccccc1Cl)Nc1ccc2c(c1)OCO2	0	0	0	0	0
SMILES	NRP1-CendR mod	UCH37 DUB inh	MT1-MMP act inh	DAGLB inh	CTSL1 counter
CCC(c1nnnn1C(C)(C)C)N(Cc1cccs1)Cc1cc2cc(C)c(C)cc2n2nnnc12 (stereo not drawn)	-	0	-	-	19.1
Cn1cnc2cc(NC(=O)c3ccco3)ccc21	24	0	0	0	0
CCc1c(C)nc(SCC(=O)NNC(=O)Cc2ccc(OC)cc2)[nH]c1=O	0	0	0	0	18
O=C(COC(=O)c1ccncc1)Nc1cccc2ccccc12	0	-	0	0	-
Cc1ccc(NC2CNC(=O)NC2=O)cc1C (stereo not drawn)	0	0	0	0	-
CC(C)CCOC(=O)/C(=C/c1ccco1)NC(=O)/C=C/c1ccccc1	0	0	0	0	22
CC(C)(C)OC(=O)CNC(=O)c1nc[nH]c1C(=O)N1CCc2ccccc2C1	0	31	0	0	0
CCN1C(=O)/C(=C2/Sc3ccccc3N2CC)SC1=S	48	0	0	0	0
O=c1c2[nH]c3ccc(F)cc3c2ncn1CCCN1CCOCC1	47	0	0	0	0
Cc1ccccc1Nc1cc2ccccc2c(=O)[nH]1	0	0	0	0	83
CCOC(=O)C1(Cc2cccc(OC)c2)CCN(Cc2cccc(OC)c2O)CC1	0	0	0	0	0
CCOc1ccc(N2C(=O)C(Cl)=C(Nc3ccccc3O)C2=O)cc1	0	0	0	0	17
Nc1cccc2nc3ccccc3cc12	0	0	0	0	0
Cc1ccc(NC=C(S(=O)(=O)c2ccccc2)S(=O)(=O)c2ccccc2)cc1	29	0	0	0	0
CCc1cc(C(=O)NN=Cc2ccc(O)cc2O)c2ccccc2n1	-	0	-	-	-
NC1=NC[C@@H](Cc2ccc(O)cc2)N1CCCCC1CCCCC1	30.9	0	0	0	0
O=S(=O)(NCc1ccncc1)c1ccc(F)c(F)c1	0	-	0	0	-
COc1cccc(NC(=O)Nc2ccc(Br)cn2)c1	0	0	0	0	0
COc1ccc(C2C(C(C)=O)=C(C)N=c3sc(=Cc4ccco4)c(=O)n32)c(OC)c1 (stereo not drawn)	-	0	-	-	-
O=C(NCCN1CCOCC1)c1ccc2c(c1)N(Cc1ccc(Cl)cc1)C(=O)CS2	0	0	0	0	0
CCc1cc(C(=O)Nc2ccc(OC)nc2)sc1C	24	-	0	0	0
COc1ccc(C=NNC(=O)c2cc(-c3cccn3C)n[nH]2)cc1OC	-	0	-	-	-
O=C(/C=C/c1ccccc1)NNC1=NS(=O)(=O)c2ccccc21	0	23	0	0	0
CCC1Oc2ccc(C)cc2N(CC(=O)NC2CCCCC2)C1=O (stereo not drawn)	0	0	0	0	0
CC1=CC(C)(C)N(S(=O)(=O)c2ccc(C)cc2)c2ccc(C)cc21	0	0	0	0	0
SMILES	NRP1-CendR mod	UCH37 DUB inh	MT1-MMP act inh	DAGLB inh	CTSL1 counter
C=CCC[C@H](Cc1ccc(F)cc1)C(=O)OC[C@H](Cc1c[nH]c2ccccc12)NC(=O)[C@@H](CC=C)CC(=O)NCCO	0	25	0	0	-
O=C(COC(=O)C1CC(=O)N(Cc2ccccc2)C1)Nc1ccccc1F (stereo not drawn)	26	0	0	0	0
COc1cc2c(NCCCCCO)ncnc2c(OC)c1OC	0	-	0	0	-
O=S(=O)(N=C(c1ccc(Cl)cc1)N1CCOCC1)c1ccccc1	-	0	-	-	-
COC(=O)c1nn(-c2ccccc2)c(Cl)c1C=NOCc1ccc(C)cc1	-	0	-	-	-
O=C(Cc1ccc(Cl)cc1)N/N=C/c1cccc(O)c1	0	-	0	0	18
CN1/C(=C\C(=O)COC(=O)Cn2nnc(-c3ccccc3)n2)C(C)(C)c2ccccc21	0	0	39.0	0	0
COc1ccc2cc3[n+](cc2c1O)CCc1cc2c(cc1-3)OCO2	31	-	0	-	-
